Measurements from different studies.
Lines come from different studies, so protocols differ.
Cell line: RPMI-8226
Observed: cell growth or viability

| Structure (SMILES) | method | concentration | time | measurement | result |
| --- | --- | --- | --- | --- | --- |
| COc1ccc(C(=O)/C=C/c2ccc(Cl)c(Cl)c2)cc1S(N)(=O)=O | SRB | 10 µM | – | inhibition | 107% |
| COc1cccc(Oc2ccccc2NC(=O)CNC(=O)c2cccc3ccccc23)c1 | SRB | – | 48 h | GI50 | 955 nM |
| CC(C)C[C@H](NC(=O)[C@H](Cc1ccccc1)NC(=O)c1cnccn1)B(O)O | ATP luminescence | – | – | EC50 | 3.9 nM |
| Cc1cc(C)n(C(=S)[S][Au][PH](CCCCCC[PH]([Au][S]C(=S)n2nc(C)cc2C)(c2ccccc2)c2ccccc2)(c2ccccc2)c2ccccc2)n1 | – | – | – | GI50 | 140 nM |
| CCC[C@H](Nc1nc(-c2ccc(NC(=O)NCC)c(OC)c2)ncc1C)c1cccnc1 | fluorescence | – | 72 h | IC50 | 18.3 nM |
| COc1ccc(C(=O)/C=C/c2c(F)cccc2Cl)cc1S(N)(=O)=O | SRB | 10 µM | – | inhibition | 110% |
| CC[C@]1(O)C[C@H]2CN(CCc3c([nH]c4ccccc34)[C@@](C(=O)OC)(c3cc4c(cc3OC)N(C=O)[C@H]3[C@@](O)(C(=O)OC)[C@H](OC(C)=O)[C@]5(CC)C=CCN6CC[C@]43[C@@H]65)C2)C1 | fluorescence | – | 72 h | IC50 | 17.9 nM |
| COc1ccc(C(=O)Nc2cccc(-c3nc(NC(P(=O)(O)O)P(=O)(O)O)c4ccsc4n3)c2)cc1F | MTS | – | 72 h | EC50 | 460 nM |
| CC(C)C[C@H](NC(=O)[C@H](Cc1ccccc1)NC(=O)c1cnccn1)B(O)O | ATP luminescence | – | – | IC50 | 3.5 nM |
| N[C@@H]1CCCN(c2c(/C=C3\SC(=O)NC3=O)cccc2-c2ccccc2)C1 | thymidine uptake | – | – | GI50 | 2630 nM |
| O=C(Nc1cccc(-c2nc(NC(P(=O)(O)O)P(=O)(O)O)c3ccsc3n2)c1)c1ccc(C(F)(F)F)cc1 | MTS | – | 72 h | EC50 | 710 nM |
| COc1cc(Nc2nccc(-c3cnn4nc(OC)ccc34)n2)cc(C(F)(F)F)c1 | ATP luminescence | – | – | IC50 | 220 nM |
| C=CC(=O)N1CCC[C@@H](n2nc(-c3ccc(Oc4ccccc4)cc3)c3c(N)ncnc32)C1 | – | – | 48 h | GI50 | > 10000 nM |
